Experimental data collected from several papers.
Lines come from different studies, so protocols differ.
Target: Serine/threonine-protein kinase 36 (STK36, Homo sapiens, UniProt Q9NRP7)
One construct used (Q9NRP7 1-1315): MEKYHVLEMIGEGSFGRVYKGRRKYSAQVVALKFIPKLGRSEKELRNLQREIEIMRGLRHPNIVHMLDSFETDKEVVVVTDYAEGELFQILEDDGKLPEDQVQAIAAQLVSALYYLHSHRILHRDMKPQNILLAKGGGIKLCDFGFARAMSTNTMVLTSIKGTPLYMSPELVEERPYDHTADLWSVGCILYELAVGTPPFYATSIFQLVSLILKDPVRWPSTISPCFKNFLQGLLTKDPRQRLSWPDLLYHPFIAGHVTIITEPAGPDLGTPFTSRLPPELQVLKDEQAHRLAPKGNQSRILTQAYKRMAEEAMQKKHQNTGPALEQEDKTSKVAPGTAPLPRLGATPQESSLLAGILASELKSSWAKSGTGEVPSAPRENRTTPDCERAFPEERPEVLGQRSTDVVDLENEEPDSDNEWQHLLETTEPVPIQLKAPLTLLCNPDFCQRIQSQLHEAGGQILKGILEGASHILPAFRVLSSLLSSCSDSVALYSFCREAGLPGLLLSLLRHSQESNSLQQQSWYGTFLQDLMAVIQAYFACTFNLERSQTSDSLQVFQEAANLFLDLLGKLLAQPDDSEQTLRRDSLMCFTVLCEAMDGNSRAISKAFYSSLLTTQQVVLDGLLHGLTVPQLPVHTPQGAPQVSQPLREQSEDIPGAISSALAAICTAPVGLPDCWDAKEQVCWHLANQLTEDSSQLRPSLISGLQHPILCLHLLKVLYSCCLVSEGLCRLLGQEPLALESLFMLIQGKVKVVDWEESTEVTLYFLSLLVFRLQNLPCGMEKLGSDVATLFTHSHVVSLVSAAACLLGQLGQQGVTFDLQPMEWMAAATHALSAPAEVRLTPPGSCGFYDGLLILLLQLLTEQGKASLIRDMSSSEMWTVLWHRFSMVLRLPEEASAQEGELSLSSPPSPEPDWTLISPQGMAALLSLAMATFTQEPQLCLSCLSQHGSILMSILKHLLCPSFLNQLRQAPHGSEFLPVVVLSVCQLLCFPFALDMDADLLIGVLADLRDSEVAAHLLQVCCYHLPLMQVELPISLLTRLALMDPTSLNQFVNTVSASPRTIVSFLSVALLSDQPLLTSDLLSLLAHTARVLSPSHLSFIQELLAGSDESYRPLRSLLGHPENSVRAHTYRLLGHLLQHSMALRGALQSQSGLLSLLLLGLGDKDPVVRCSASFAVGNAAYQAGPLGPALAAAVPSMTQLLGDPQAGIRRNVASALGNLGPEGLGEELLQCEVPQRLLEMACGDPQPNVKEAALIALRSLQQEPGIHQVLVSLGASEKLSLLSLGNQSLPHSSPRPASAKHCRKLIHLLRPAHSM

SMILES	assay	conditions	remaining binding [%]
O=C(NCCCN1CCOCC1)c1ccc(Nc2ncc(Cl)c(-c3ccc(Cl)s3)n2)cc1	binding, competition with immobilised ligand	1 µM	6.2
CC(=O)Nc1c(C(C)=O)c(=O)n(C)c2nc(-c3ccc(Cl)cc3Cl)c(-c3ccc(Cl)cc3)cc12	cell-free assay, competition with immobilised ligand	1 µM	92
Nc1ncc2c(n1)-c1c([nH]c3ccc(C#CC4CC4)cc13)CCCC2	binding, competition with immobilised ligand	1 µM	100
CN(C)c1nccc(-c2cnc3ncccn23)n1	binding	1 µM	99
CNCc1ccccc1-c1csc([C@H](C)Nc2nc(C)nc3cc(OC)c(OC)cc23)c1	cell-free assay, competition with immobilised ligand	1 µM	100
FC(F)(F)Oc1cccc(-c2cnc3ccc(-c4ccncc4)nn23)c1	binding, competition with immobilised ligand	5 µM	95
c1cnn2ncc(-c3ccnc(N4CCC45COC5)n3)c2c1	binding	1 µM	76
COc1ncc2cc3ccccc3nc2c1C#N	cell-free assay, competition with immobilised ligand	5 µM	88
COc1cnc(Nc2cccc(S(N)(=O)=O)c2)nc1N1CCN(c2ccccc2)C(=O)C1	binding, competition with immobilised ligand	1 µM	100
Cc1c[nH]c2nccc(Oc3c(F)cc(Nc4cc(Cl)nc(N)n4)cc3F)c12	cell-free assay, competition with immobilised ligand	0.1 µM	85
C[C@H]1CCN(c2nccc(-c3cnn4ncccc34)n2)C1	binding	1 µM	100
C=CC(=O)N1CCC(C(=O)NCC(=O)N2CCN(c3nc(-c4cnc(N)nc4C(F)F)nc(N4CCOCC4)n3)CC2)CC1	binding, competition with immobilised ligand	1 µM	95
CCN1CCN(Cc2ccc(C(=O)Nc3ccc(C)c(Oc4ccc5c(c4)CC(=O)N5)c3)cc2C(F)(F)F)CC1	binding, competition with immobilised ligand	1 µM	81
Cc1cnc(Nc2ccc(C(=O)N3CCC(N4CCCC4)CC3)cc2)nc1-c1cc2ccccc2s1	binding, competition with immobilised ligand	1 µM	3.6
CN(c1nccc(-c2cnn3ncccc23)n1)C1CC1	binding	1 µM	100
CN1CCN(c2cnc3c(C4CCN(C(=O)c5ccc(OC(F)(F)F)cc5N)CC4)ncnc3c2)CC1	cell-free assay, competition with immobilised ligand	1 µM	75
CN(C)c1nccc(-c2cnn3ncccc23)n1	binding	1 µM	100
O=C(Nc1c[nH]nc1C(=O)NC1CCNCC1)c1cc(F)cc(F)c1	binding, competition with immobilised ligand	1 µM	100
COc1cccc(CNC(=O)c2nc3scc(COCc4ccc(C(=O)O)cc4)c3c(=O)[nH]2)c1	cell-free assay, competition with immobilised ligand	1 µM	100
N[C@@H]1CCN(c2nccc(-c3cnn4ncccc34)n2)C1	binding	1 µM	77
CS(=O)(=O)N1CCCC(NC(=O)[C@H](CCC2CCCCC2)NC(=O)c2ccc(CNc3ncnc4c3nnn4-c3ccccc3)cc2)C1 (stereo partly shown)	cell-free assay, competition with immobilised ligand	0.1 µM	97
O=C(c1ccc(Nc2ncc(Cl)c(-c3cc4ccccc4s3)n2)cc1)N1CCC(N2CCCC2)CC1	binding, competition with immobilised ligand	1 µM	3.4
